Measured values taken from ChEMBL document CHEMBL3616442, “Unconventional Knoevenagel-type indoles: Synthesis and cell-based studies for the identification of pro-apoptotic agents” (Eur J Med Chem, 2015).

Experiments:
Assay type in all cases: functional
SF-268 = assay: Growth inhibition of human SF268 cells after 48 hrs by sulforhodamine B assay; conditions: SF-268, 48 h
UO-31 = assay: Growth inhibition of human UO31 cells after 48 hrs by sulforhodamine B assay; conditions: UO-31, 48 h
A498 = assay: Growth inhibition of human A498 cells after 48 hrs by sulforhodamine B assay; conditions: A498, 48 h
In short: (§1)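 NCI 60-cell-line screen. Compounds tested at five 10-fold dilutions from 10^-4 to 10^-8 M. Cells exposed for the last 48 h of a 72 h incubation, growth estimated by sulforhodamine B protein assay. GI50 is the concentration giving 50% growth inhibition. Values beyond the tested range are expressed as greater or lesser than the extreme concentration.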

MDA-MB-231 = assay: Growth inhibition of human MDA-MB-231 cells after 48 hrs by sulforhodamine B assay; conditions: MDA-MB-231, 48 h; in short: as §1
UACC-62 = assay: Growth inhibition of human UACC62 cells after 48 hrs by sulforhodamine B assay; conditions: UACC-62, 48 h
NCI-H322M = assay: Growth inhibition of human NCI-H322M cells after 48 hrs by sulforhodamine B assay; in short: as §1
NCI-H226 = assay: Growth inhibition of human NCI-H226 cells after 48 hrs by sulforhodamine B assay; conditions: NCI-H226, 48 h; in short: as §1
MDA-MB-435 = assay: Growth inhibition of human MDA-MB-435 cells after 48 hrs by sulforhodamine B assay; conditions: MDA-MB-435, 48 h; in short: as §1
[1] = Growth inhibition of human MOLT4 cells after 48 hrs by sulforhodamine B assay; conditions: MOLT-4, 48 h; in short: as §1
OVCAR-3 = assay: Growth inhibition of human OVCAR3 cells after 48 hrs by sulforhodamine B assay; conditions: OVCAR-3, 48 h; in short: as §1
K562 = assay: Growth inhibition of human K562 cells after 48 hrs by sulforhodamine B assay; conditions: K562, 48 h; in short: as §1
HT-29 = assay: Growth inhibition of human HT-29 cells after 48 hrs by sulforhodamine B assay; conditions: HT-29, 48 h; in short: as §1
[2] = Growth inhibition of human BT549 cells after 48 hrs by sulforhodamine B assay; conditions: BT-549, 48 h; in short: as §1
[3] = Growth inhibition of human COLO205 cells after 48 hrs by sulforhodamine B assay; conditions: COLO 205, 48 h; in short: as §1
CCRF-CEM = assay: Growth inhibition of human CCRF-CEM cells after 48 hrs by sulforhodamine B assay; in short: as §1
SW-620 = assay: Growth inhibition of human SW620 cells after 48 hrs by sulforhodamine B assay; conditions: SW-620, 48 h
786-0 = assay: Growth inhibition of human 786-0 cells after 48 hrs by sulforhodamine B assay; conditions: 786-0, 48 h; in short: as §1
M14 = assay: Growth inhibition of human M14 cells after 48 hrs by sulforhodamine B assay; conditions: M14, 48 h; in short: as §1
Malme-3M = assay: Growth inhibition of human MALME-3M cells after 48 hrs by sulforhodamine B assay; in short: as §1
PC-3 = assay: Growth inhibition of human PC3 cells after 48 hrs by sulforhodamine B assay; conditions: PC-3, 48 h
OVCAR-8 = assay: Growth inhibition of human OVCAR8 cells after 48 hrs by sulforhodamine B assay; conditions: OVCAR-8, 48 h
[4] = Growth inhibition of human EKVX cells after 48 hrs by sulforhodamine B assay; in short: as §1
NCI-H23 = assay: Growth inhibition of human NCI-H23 cells after 48 hrs by sulforhodamine B assay; conditions: NCI-H23, 48 h; in short: as §1
ACHN = assay: Growth inhibition of human ACHN cells after 48 hrs by sulforhodamine B assay; in short: as §1
TK-10 = assay: Growth inhibition of human TK10 cells after 48 hrs by sulforhodamine B assay; conditions: TK-10, 48 h
CAKI-1 = assay: Growth inhibition of human CAKI-1 cells after 48 hrs by sulforhodamine B assay; conditions: CAKI-1, 48 h; in short: as §1
NCI-H522 = assay: Growth inhibition of human NCI-H522 cells after 48 hrs by sulforhodamine B assay; conditions: NCI-H522, 48 h; in short: as §1
SR = assay: Growth inhibition of human SR cells after 48 hrs by sulforhodamine B assay
SK-MEL-5 = assay: Growth inhibition of human SK-MEL-5 cells after 48 hrs by sulforhodamine B assay; conditions: SK-MEL-5, 48 h
[5] = Growth inhibition of human SF295 cells after 48 hrs by sulforhodamine B assay; conditions: SF-295, 48 h
T47D = assay: Growth inhibition of human T47D cells after 48 hrs by sulforhodamine B assay
A549 = assay: Growth inhibition of human A549 cells after 48 hrs by sulforhodamine B assay; conditions: A549, 48 h; in short: as §1
HOP-62 = assay: Growth inhibition of human HOP62 cells after 48 hrs by sulforhodamine B assay; conditions: HOP-62, 48 h; in short: as §1
[6] = Growth inhibition of human SF539 cells after 48 hrs by sulforhodamine B assay; conditions: SF-539, 48 h
NCI-H460 = assay: Growth inhibition of human NCI-H460 cells after 48 hrs by sulforhodamine B assay; conditions: NCI-H460, 48 h; in short: as §1
[7] = Growth inhibition of human HCC2998 cells after 48 hrs by sulforhodamine B assay; conditions: HCC 2998, 48 h; in short: as §1
OVCAR-5 = assay: Growth inhibition of human OVCAR5 cells after 48 hrs by sulforhodamine B assay; conditions: OVCAR-5, 48 h
U-251 = assay: Growth inhibition of human U251 cells after 48 hrs by sulforhodamine B assay; conditions: U-251, 48 h
SN12C = assay: Growth inhibition of human SN12C cells after 48 hrs by sulforhodamine B assay
[8] = Growth inhibition of human NCI-ADR-RES cells after 48 hrs by sulforhodamine B assay; in short: as §1
HCT-15 = assay: Growth inhibition of human HCT15 cells after 48 hrs by sulforhodamine B assay; conditions: HCT-15, 48 h; in short: as §1
UACC-257 = assay: Growth inhibition of human UACC257 cells after 48 hrs by sulforhodamine B assay; conditions: UACC-257, 48 h
SNB-19 = assay: Growth inhibition of human SNB19 cells after 48 hrs by sulforhodamine B assay; conditions: SNB-19, 48 h
HL-60(TB) = assay: Growth inhibition of human HL-60(TB) cells after 48 hrs by sulforhodamine B assay; conditions: HL-60, 48 h
In short: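 NCI 60-cell-line screen, HL-60(TB) included. Compound given at five 10-fold dilutions from 10^-4 to 10^-8 M. Cells exposed for the last 48 h of a 72 h incubation. Growth or viability estimated by sulforhodamine B protein assay. GI50 is the concentration giving 50% growth inhibition. Values outside the tested range are reported as greater or less than the highest or lowest concentration.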

IGROV-1 = assay: Growth inhibition of human IGROV1 cells after 48 hrs by sulforhodamine B assay; conditions: IGROV-1, 48 h; in short: as §1
MDA-MB-468 = assay: Growth inhibition of human MDA-MB-468 cells after 48 hrs by sulforhodamine B assay; conditions: MDA-MB-468, 48 h; in short: as §1

## COc1ccc2[nH]c(-c3ccccc3)c(C=C(C#N)C#N)c2c1
SF-268
  GI50: 8.3 µM
UO-31
  GI50: 6.4 µM
A498
  GI50: 2 µM
MDA-MB-231
  GI50: 3.8 µM
UACC-62
  GI50: 2.5 µM
NCI-H322M
  GI50: 7.4 µM
NCI-H226
  GI50: 3.5 µM
MDA-MB-435
  GI50: 0.607 µM
[1]
  GI50: 3.7 µM
OVCAR-3
  GI50: 3.1 µM
K562
  GI50: 2.1 µM
HT-29
  GI50: 3.1 µM
[2]
  GI50: 2.2 µM
[3]
  GI50: 2.1 µM
CCRF-CEM
  GI50: 3.4 µM
SW-620
  GI50: 3.6 µM
786-0
  GI50: 6.6 µM
M14
  GI50: 2.3 µM
Malme-3M
  GI50: 4.4 µM
PC-3
  GI50: 5.4 µM
OVCAR-8
  GI50: 7.7 µM
[4]
  GI50: 4.1 µM
NCI-H23
  GI50: 4.1 µM
ACHN
  GI50: 7.4 µM
TK-10
  GI50: 5.1 µM
CAKI-1
  GI50: 4.1 µM
NCI-H522
  GI50: 4.6 µM
SR
  GI50: 0.865 µM
SK-MEL-5
  GI50: 2.9 µM
[5]
  GI50: 4.2 µM
T47D
  GI50: 2.3 µM
A549
  GI50: 7 µM
HOP-62
  GI50: 5.3 µM
[6]
  GI50: 2.9 µM
NCI-H460
  GI50: 3.6 µM
[7]
  GI50: 6.1 µM
OVCAR-5
  GI50: 44.2 µM
U-251
  GI50: 3.5 µM
SN12C
  GI50: 4.7 µM
[8]
  GI50: 2.8 µM
HCT-15
  GI50: 3.2 µM
UACC-257
  GI50: 30 µM
SNB-19
  GI50: 6 µM
HL-60(TB)
  GI50: 2.5 µM
IGROV-1
  GI50: 8.4 µM
MDA-MB-468
  GI50: 2.1 µM

## COc1ccc2[nH]c(-c3ccccc3)c(/C=C(\C#N)S(=O)(=O)c3ccccc3)c2c1
SF-268
  GI50: 13.3 µM
UO-31
  GI50: 4 µM
A498
  GI50: 9.3 µM
MDA-MB-231
  GI50: 7.5 µM
UACC-62
  GI50: 3.8 µM
NCI-H322M
  GI50: 30.1 µM
NCI-H226
  GI50: 9.4 µM
MDA-MB-435
  GI50: 1.1 µM
[1]
  GI50: 4.7 µM
OVCAR-3
  GI50: 5 µM
K562
  GI50: 1.4 µM
HT-29
  GI50: 3.5 µM
[2]
  GI50: 11.6 µM
[3]
  GI50: 7.4 µM
CCRF-CEM
  GI50: 6.5 µM
SW-620
  GI50: 4 µM
786-0
  GI50: 6.1 µM
M14
  GI50: 3.7 µM
Malme-3M
  GI50: 19.4 µM
PC-3
  GI50: 8.3 µM
OVCAR-8
  GI50: 7.8 µM
[4]
  GI50: 6.9 µM
NCI-H23
  GI50: 8 µM
ACHN
  GI50: 12.9 µM
TK-10
  GI50: 17.5 µM
CAKI-1
  GI50: 4.5 µM
NCI-H522
  GI50: 4 µM
SR
  GI50: 2.2 µM
SK-MEL-5
  GI50: 3.1 µM
[5]
  GI50: 2.8 µM
T47D
  GI50: 5.2 µM
A549
  GI50: 6 µM
HOP-62
  GI50: 8.3 µM
[6]
  GI50: 5.5 µM
NCI-H460
  GI50: 4.6 µM
[7]
  GI50: 18.7 µM
OVCAR-5
  GI50: 37.3 µM
U-251
  GI50: 4.6 µM
SN12C
  GI50: 7.8 µM
[8]
  GI50: 3.8 µM
HCT-15
  GI50: 4 µM
UACC-257
  GI50: 4.9 µM
SNB-19
  GI50: 13.5 µM
HL-60(TB)
  GI50: 2.4 µM
IGROV-1
  GI50: 4.8 µM
MDA-MB-468
  GI50: 4.2 µM

## CCOC(=O)C(=Cc1c(-c2ccccc2)[nH]c2ccccc12)C(=O)OCC
SF-268
  GI50: 6.8 µM
UO-31
  GI50: 4 µM
A498
  GI50: 16.9 µM
MDA-MB-231
  GI50: 5.8 µM
UACC-62
  GI50: 4.6 µM
NCI-H322M
  GI50: 12.7 µM
NCI-H226
  GI50: 11.4 µM
MDA-MB-435
  GI50: 3.4 µM
[1]
  GI50: 3.9 µM
OVCAR-3
  GI50: 4.2 µM
K562
  GI50: 3.6 µM
HT-29
  GI50: 4.6 µM
[2]
  GI50: 5.3 µM
[3]
  GI50: 4.9 µM
CCRF-CEM
  GI50: 2.6 µM
SW-620
  GI50: 5.6 µM
786-0
  GI50: 12.9 µM
M14
  GI50: 4.2 µM
Malme-3M
  GI50: 8.9 µM
PC-3
  GI50: 3.3 µM
OVCAR-8
  GI50: 4.1 µM
[4]
  GI50: 12.4 µM
NCI-H23
  GI50: 2.9 µM
ACHN
  GI50: 4.4 µM
TK-10
  GI50: 13.6 µM
CAKI-1
  GI50: 10.3 µM
NCI-H522
  GI50: 3.4 µM
SR
  GI50: 2.1 µM
SK-MEL-5
  GI50: 3.8 µM
[5]
  GI50: 7.6 µM
T47D
  GI50: 2.7 µM
A549
  GI50: 6.4 µM
HOP-62
  GI50: 5.5 µM
[6]
  GI50: 14.5 µM
NCI-H460
  GI50: 3.8 µM
[7]
  GI50: 10.1 µM
OVCAR-5
  GI50: 18.5 µM
U-251
  GI50: 4.9 µM
SN12C
  GI50: 5.1 µM
[8]
  GI50: 2.9 µM
HCT-15
  GI50: 4.1 µM
UACC-257
  GI50: 7.5 µM
SNB-19
  GI50: 23.9 µM
HL-60(TB)
  GI50: 4.4 µM
IGROV-1
  GI50: 5.7 µM
MDA-MB-468
  GI50: 3.1 µM
